PMC4661106 (Bioorganic & medicinal chemistry, 2015)
pKi: −log10 of the molar value.

Tests used:
HIV-1 PR [1] = target: T1, HIV-1 PR (Human immunodeficiency virus type 1 group M subtype B, UniProt P04585); type: biochemical
MT-4 cells = experiment: Endpoint cytotoxicity assay, viable cells by trypan-blue dye exclusion; type: cell-based; conditions: three days, Figure 5; for general cytotoxicity to MT-4 cells: at 100 μM; for general cytotoxicity: tolerated by MT-4 cells: up to 50 μM
In short: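 Uninfected MT-4 cells were seeded at 2 × 10^5 cells/ml, in triplicate, in medium with carrier only or test compound at 10, 50 or 100 μM. Compounds were dissolved in DMSO and diluted in medium to a final DMSO of 0.25%. Incubation was 37 °C, 5% CO2. After three days, viable cells were counted by trypan-blue dye exclusion.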

[2] = tested on: HIV replication in TZM-bl cells; experiment: Viral replication inhibition assay, luciferase reporter; type: cell-based; conditions: doses of 50 μM or higher, MOI = 0.01
In short: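 TZM-bl cells (HeLa-derived; CD4, CCR5, CXCR4; tat-driven luciferase) were seeded at 1×10^4 cells/mL and incubated overnight. The medium was then replaced with replication-competent pNL4-3 HIV or mock, in medium with carrier or test compound at final 25, 50 or 100 μM. Final DMSO was 0.25%. Conditions were run in triplicate. On the indicated days post infection, cells were PBS-washed and luciferase was read. RLU was expressed relative to the untreated control.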

HIV-1 PR [3] = target: T1, HIV-1 PR; experiment: Michaelis-Menten kinetics, mode of inhibition; type: biochemical; conditions: Michaelis-Menten analysis, Figure 4
Compound solubility = type: physicochemical

Row | Compound | pKi (HIV-1 PR [1]) | also measured
1 | CC1=N[C@H](CC(C)C)C(=O)N(CC(=O)N2CCN(C(=O)OCC3c4ccccc4-c4ccccc43)CC2)c2cc(C(=O)OC(C)(C)C)ccc21 [Compound 8t, (R)-tert-Butyl 1-(2-(4-(((9H-fluoren-9-yl)methoxy)carbonyl)piperazin-1-yl)-2-oxoethyl)-3-isobutyl-5-methyl-2-oxo-2,3-dihydro-1H-benzo[e][1,4]diazepine-8-carboxylate] | < 3.70 | 
2 | CC1=N[C@H](CC(C)C)C(=O)N(CC(=O)N2CCN(C(=O)OCc3ccccc3)CC2)c2cc(C(=O)OC(C)(C)C)ccc21 [Compound 8s, (R)-tert-Butyl 1-(2-(4-((benzyloxy)carbonyl)piperazin-1-yl)-2-oxoethyl)-3-isobutyl-5-methyl-2-oxo-2,3-dihydro-1H-benzo[e][1,4]diazepine-8-carboxylate] | < 3.70 | 
3 | CC1=N[C@H](CC(C)C)C(=O)N(Cc2ccncc2)c2cc(C(=O)O)ccc21 [Compound 9m, (R)-3-Isobutyl-5-methyl-2-oxo-1-(pyridin-4-ylmethyl)-2,3-dihydro-1H-benzo[e][1,4]diazepine-8-carboxylic acid] | < 3.70 | 
4 | CC1=N[C@@H](C)C(=O)Nc2cc(C(=O)O)ccc21 [Compound 7b, (S)-3,5-Dimethyl-2-oxo-2,3-dihydro-1H-benzo[e][1,4]diazepine-8-carboxylic acid] | < 3.70 | 
5 | CC1=N[C@H](CC(C)C)C(=O)N(CC(C)C)c2cc(C(=O)O)ccc21 [Compound 9k, (R)-1,3-Diisobutyl-5-methyl-2-oxo-2,3-dihydro-1H-benzo[e][1,4]diazepine-8-carboxylic acid] | < 3.70 | 
6 | CC1=N[C@H](CC(C)C)C(=O)N(CC(=O)O)c2cc(C(=O)O)ccc21 [Compound 9l, (R)-1-(Carboxymethyl)-3-isobutyl-5-methyl-2-oxo-2,3-dihydro-1H-benzo[e][1,4]diazepine-8-carboxylic acid] | < 3.70 | 
7 | CCCCCCCCCCCCCCCCNC(=O)CN1C(=O)[C@@H](CC(C)C)N=C(C)c2ccc(C(=O)O)cc21 [Compound 9p, (R)-3-isobutyl-5-methyl-2-oxo-1-(2-oxo-2-(hexadecylamino)ethyl)-2,3-dihydro-1H-benzo[e][1,4]diazepine-8-carboxylic acid] |  | general cytotoxicity to MT-4 cells (MT-4 cells): particularly cytotoxic; general cytotoxicity: tolerated by MT-4 cells (MT-4 cells): All but 9p were tolerated; inhibition of HIV replication within cells (RLU relative to control) [2]: appeared to inhibit HIV replication
8 | CC1=N[C@H](CC(C)C)C(=O)Nc2cc(C(=O)OC(C)(C)C)ccc21 [Compound 6d, (R)-tert-Butyl 3-isobutyl-5-methyl-2-oxo-2,3-dihydro-1H-benzo[e][1,4]diazepine-8-carboxylate] | < 3.70 | 
9 | CC1=N[C@@H](Cc2ccccc2)C(=O)Nc2cc(C(=O)O)ccc21 [Compound 7f, (S)-3-Benzyl-5-methyl-2-oxo-2,3-dihydro-1H-benzo[e][1,4]diazepine-8-carboxylic acid] | < 3.70 | 
10 | CC1=N[C@H](Cc2ccccc2)C(=O)Nc2cc(C(=O)O)ccc21 [Compound 7g, (R)-3-benzyl-5-methyl-2-oxo-2,3-dihydro-1H-benzo[e][1,4]diazepine-8-carboxylic acid] | < 3.70 | 
11 | CC1=N[C@H](CC(C)C)C(=O)N(Cc2ccc(-c3ccccc3)cc2)c2cc(C(=O)O)ccc21 [Compound 9j, (R)-1-([1,1′-Biphenyl]-4-ylmethyl)-3-isobutyl-5-methyl-2-oxo-2,3-dihydro-1H-benzo[e][1,4]diazepine-8-carboxylic acid] |  | general cytotoxicity to MT-4 cells (MT-4 cells): particularly cytotoxic; general cytotoxicity: tolerated by MT-4 cells (MT-4 cells): tolerated; inhibition of HIV replication within cells (RLU relative to control) [2]: appeared to inhibit HIV replication
12 | CC1=NCC(=O)Nc2cc(C(=O)OC(C)(C)C)ccc21 [Compound 6a, tert-Butyl 5-methyl-2-oxo-2,3-dihydro-1H-benzo[e][1,4]diazepine-8-carboxylate] | < 3.70 | 
13 | CCC(C)[C@@H]1N=C(C)c2ccc(C(=O)OC(C)(C)C)cc2NC1=O (stereo in doubt) [Compound 6e, (S)-tert-Butyl 3-((R)-sec-butyl)-5-methyl-2-oxo-2,3-dihydro-1H-benzo[e][1,4]diazepine-8-carboxylate] | < 3.70 | 
14 | CC1=N[C@H](CC(C)C)C(=O)N(Cc2ccccc2)c2cc(C(=O)O)ccc21 [Compound 9h, (R)-1-Benzyl-3-isobutyl-5-methyl-2-oxo-2,3-dihydro-1H-benzo[e][1,4]diazepine-8-carboxylic acid] | < 3.70 | 
15 | CC1=N[C@H](CC(C)C)C(=O)N(Cc2ccccc2)c2cc(C(=O)OC(C)(C)C)ccc21 [Compound 8h, (R)-tert-Butyl 1-benzyl-3-isobutyl-5-methyl-2-oxo-2,3-dihydro-1H-benzo[e][1,4]diazepine-8-carboxylate] | < 3.70 | 
16 | CCCCCCNC(=O)CN1C(=O)[C@@H](CC(C)C)N=C(C)c2ccc(C(=O)OC(C)(C)C)cc21 [Compound 8q, (R)-tert-Butyl 3-isobutyl-5-methyl-2-oxo-1-(2-oxo-2-(hexylamino)ethyl)-2,3-dihydro-1H-benzo[e][1,4]diazepine-8-carboxylate] | < 3.70 | 
17 | CCCCCCCCCCNC(=O)CN1C(=O)[C@@H](CC(C)C)N=C(C)c2ccc(C(=O)O)cc21 [Compound 9o, (R)-3-Isobutyl-5-methyl-2-oxo-1-(2-oxo-2-(decylamino)ethyl)-2,3-dihydro-1H-benzo[e][1,4]diazepine-8-carboxylic acid] |  | mode of inhibition (HIV-1 PR [3]): competitive inhibitor; general cytotoxicity to MT-4 cells (MT-4 cells): particularly cytotoxic; general cytotoxicity: tolerated by MT-4 cells (MT-4 cells): tolerated; solubility (Compound solubility): poor solubility; inhibition of HIV replication within cells (RLU relative to control) [2]: appeared to inhibit HIV replication
18 | CC1=N[C@H](CC(C)C)C(=O)Nc2cc(C(=O)O)ccc21 [Compound 7d, (R)-3-Isobutyl-5-methyl-2-oxo-2,3-dihydro-1H-benzo[e][1,4]diazepine-8-carboxylic acid] | < 3.70 | 
19 | CC1=N[C@H](CC(C)C)C(=O)N(Cc2ccc(C3CCCCC3)cc2)c2cc(C(=O)O)ccc21 [Compound 9d, (R)-1-(4-Cyclohexylbenzyl)-3-isobutyl-5-methyl-2-oxo-2,3-dihydro-1H-benzo[e][1,4]diazepine-8-carboxylic acid] |  | general cytotoxicity to MT-4 cells (MT-4 cells): particularly cytotoxic; general cytotoxicity: tolerated by MT-4 cells (MT-4 cells): tolerated; inhibition of HIV replication within cells (RLU relative to control) [2]: appeared to inhibit HIV replication
20 | CCCCCCCCCCNC(=O)CN1C(=O)[C@@H](CC(C)C)N=C(C)c2ccc(C(=O)OC(C)(C)C)cc21 [Compound 8o, (R)-tert-Butyl 3-isobutyl-5-methyl-2-oxo-1-(2-oxo-2-(decylamino)ethyl)-2,3-dihydro-1H-benzo[e][1,4]diazepine-8-carboxylate] | < 3.70 | 
21 | CC1=N[C@H](CC(C)C)C(=O)N(CC(=O)N2CCNCC2)c2cc(C(=O)O)ccc21 [Compound 9r, (R)-3-Isobutyl-5-methyl-2-oxo-1-(2-oxo-2-(piperazin-1-yl)ethyl)-2,3-dihydro-1H-benzo[e][1,4]diazepine-8-carboxylic acid] | < 3.70 | 
22 | CC1=N[C@H](CC(C)C)C(=O)N(Cc2ccncc2)c2cc(C(=O)OC(C)(C)C)ccc21 [Compound 8m, (R)-tert-Butyl 3-isobutyl-5-methyl-2-oxo-1-(pyridin-4-ylmethyl)-2,3-dihydro-1H-benzo[e][1,4]diazepine-8-carboxylate] | < 3.70 | 
23 | CC1=N[C@@H](C)C(=O)Nc2cc(C(=O)OC(C)(C)C)ccc21 [Compound 6b, (S)-tert-Butyl 3,5-dimethyl-2-oxo-2,3-dihydro-1H-benzo[e][1,4]diazepine-8-carboxylate] | < 3.70 | 
24 | CC1=N[C@@H](CC(C)C)C(=O)Nc2cc(C(=O)O)ccc21 [Compound 7c, (S)-3-Isobutyl-5-methyl-2-oxo-2,3-dihydro-1H-benzo[e][1,4]diazepine-8-carboxylic acid] | < 3.70 | 
